Screening results (PubChem)
Ba/F3 V617F tox = reduce viability of Ba/F3 cells dependent on JAK2V617F | inhibition, % at 5.6 µM | AID 1446 | Ba/F3 EpoR-JAK2V617F viability, ATP luminescence | hit rate 1.1% among 220,000;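 active = inhibition above the campaign mean plus 3 SD over all tested compounds, cut at about 24% in these data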;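 also: cytokine-independent growth of Ba/F3 cells driven by EpoR plus mutant JAK2; 0% = DMSO-treated cells and 100% = JAK inhibitor I control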
b-catenin transl = alters nuclear translocation of beta-catenin in HeLa cells; AID 1665; hit rate 0.3% among 190,000; immunofluorescence imaging; nuclear translocation activity, % at 5 µM;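 active = nuclear translocation activity above 50% at 5 µM, with a well cell count of 50 or more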;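 also: per-cell ratio of nuclear to cytoplasmic median beta-catenin stain intensity; plate controls were DMSO negative control for no effect and GSK-3 inhibitor IX positive control for full effect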
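System: Human HeLa cells, endogenous beta-catenin | Compound dosing: 5 µM primary, 0.02–20 µM confirmation | Timing: 24 h compound exposure at 37°C, 5% CO2 | Measured by: Fluorescence imaging of beta-catenin antibody stain plus DAPI | Read-out basis: % activation of per-cell nuclear versus cytoplasmic median beta-catenin signal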
IEC-6 tox = kills IEC-6 intestinal cells in KLF5 counter-screen. IEC-6 cytotoxicity, luminescence viability. AID 1825. inhibition, % at 5 µM. hit rate 0.78% among 290,000;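 also: 0% = plate median of test compound wells and 100% = cytotoxic reference compound wells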
APP transl inh = APP translation inhibition | hit rate 0.82% among 190,000 | SH-SY5Y APP 5'UTR-luciferase reporter, luminescence | AID 1285 | inhibition, % at 2 µM;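 active = inhibition above a set limit, derived from the sample mean plus 3 SD, cut at about 45% in these data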
BaF3 tox = reduces parental Ba/F3 cell viability, JAK2V617F counter-screen | CellTiter-Glo ATP luminescence | inhibition, % at 5.6 µM | AID 1486 | hit rate 1.1% among 220,000;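 active = inhibition above a per-campaign cutoff, the mean inhibition of all tested compounds plus 3 SD, cut at about 27% in these data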;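 also: 0% = DMSO wells and 100% = JAK Inhibitor I control wells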
MT stabilizer = microtubule stabilizers in HeLa cells; hit rate 0.83% among 200,000; HeLa tubulin immunostaining HCS, 24 h; share of cells brighter than vehicle mean+2SD; % tubulin-high responders, % at 10 µM;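 active = plate Z-score above 3 for both tubulin-high and condensed-nucleus cell shares, with cell loss under 80%, at 10 µM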;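 also: anti alpha tubulin signal scored within the nucleus-defined area of each cell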
IEC-6 cytotox cf = IEC-6 cytotoxicity, confirmation assay. shares compounds with IEC-6 tox. IEC-6 rat intestinal epithelial viability, luminescence. inhibition, % at 5 µM. hit rate 63% among 1,900. AID 1907;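 also: 0% = vehicle and 100% = reference cytotoxic drug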
* hit, by the source's call; · = no result given. A selection: hits, their analogues and other compounds. The true share with any hit is near 2.2%. Rule as the data show it, unless noted: active = inhibition above about 22%; inactive = the rest.

SMILES | Ba/F3 V617F tox | b-catenin transl | IEC-6 tox | APP transl inh | BaF3 tox | MT stabilizer | IEC-6 cytotox cf
O=C(Cn1cc(S(=O)(=O)Cc2cccc([N+](=O)[O-])c2)c2ccccc21)N1CCOCC1 | · | · | -1.0 | · | · | · | ·
Cc1cc(/C=N/NC(N)=S)c(C)n1-c1ccc(Br)cc1 | 10.2 | -0.5 | 6.4 | -21.6 | 13.8 | 3.4 | ·
O=C(COc1ccccc1)Nc1c2c(nn1-c1ccccc1)CS(=O)C2 (stereo not given) | · | · | 0.3 | · | · | · | ·
Cc1ccc(O)c(CNc2cccc3cccnc23)c1 | 2.8 | -1.0 | 1.9 | 11.2 | 7.7 | 3.2 | ·
Cc1cccc(/C=C(\c2nc3ccccc3[nH]2)S(=O)(=O)c2ccccc2)c1 | 0.6 | 3.8 | 25.2* | 11.9 | 5.1 | 15.7 | 31.6*
O=C(Cn1ncc(Cl)c(Cl)c1=O)N1CCc2ccccc21 | 5.9 | -1.7 | 40.7* | 94.8* | -7.2 | 2.0 | 20.9
COc1cc2[nH]c(=S)nc(NCc3cccc(Cl)c3)c2cc1OC | · | · | 26.9* | · | · | · | 7.8
COc1ccc2nc(N3CCCC(C(=O)NCCCN4C(C)CCCC4C)C3)sc2c1 (stereo not given) | · | · | 3.6 | · | · | · | ·
CCOc1ccc(C(C)=O)cc1COc1cccnc1[N+](=O)[O-] | · | · | 28.5* | · | · | · | 23.7*
CCOC(=O)C1(C)NC(c2ccco2)C2C(=O)N(c3ccc(C)cc3)C(=O)C21 (stereo not given) | -0.6 | · | -5.2 | -8.3 | 2.2 | 4.4 | ·
COc1ccccc1N1CCN(C(=O)CCCNC(=O)Cn2cnc3sc(C)c(C)c3c2=O)CC1 | · | · | -7.0 | · | · | · | ·
CN(Cc1ccc(F)cc1)C(=O)c1cc(COc2ccc(-n3cncn3)cc2)on1 | · | · | 1.5 | · | · | · | ·
CCOc1cccc(-c2nnc3n2N=C(c2cc(OC)ccc2OC)CS3)c1 | 79.7* | 1.5 | 58.3* | 88.4* | 80.9* | 29.0* | 51.6*
CCNc1ccc(C(=O)OCC)cc1NC(=O)c1cccc(N(C)C)c1 | 81.8* | 26.5 | 64.0* | 81.1* | 76.6* | 37.8* | 58.1*
Cc1cccc(CN2CCc3c([nH]c4ccccc34)C2C(C)(C)C)n1 (stereo not given) | · | · | -2.7 | · | · | · | ·
Cc1ccc(NS(=O)(=O)c2ccc(-c3cnc(C4CC4)o3)cc2)c(C)c1 | · | · | 78.5* | · | · | · | 55.1*
CO/N=C/c1ccc(OC)c(Oc2nc(OC)cc(OC)n2)c1 | -0.9 | 0.6 | 27.9* | 65.7* | 10.2 | 10.7 | 2.8
Cc1ccc(S(=O)(=O)Oc2ccc3ccc(O)cc3c2)cc1 | · | · | -3.7 | · | · | · | ·
OCCNc1nc2ccccc2nc1NCCO | -1.8 | -0.7 | 2.9 | · | -0.7 | · | ·
CC(C)(C)CC(=O)NCCc1csc(-c2ccccc2)n1 | 2.4 | -0.9 | -2.2 | · | 0.5 | · | ·
Cc1cc2c(cc1C)C(c1ccccc1OC(C)C)CC(=O)N2 (stereo not given) | · | · | 44.5* | · | · | · | 30.6*
CSc1nsc(N/N=C/c2ccccc2)c1C#N | 0.2 | 1.6 | 34.1* | -42.8 | 4.7 | 2.7 | 33.4*
CCn1cc(CNC(=O)CCc2nnc(CCC3CCCCC3)o2)cn1 | 1.1 | -0.3 | -0.6 | -7.3 | 6.5 | 1.0 | ·
O=C(NCCCN1CCN(c2cccc(Cl)c2)CC1)c1cccc(N2CCCC2=O)c1 | -1.6 | -0.4 | -3.7 | -3.9 | 3.3 | 2.4 | ·
Cc1cc(C(=O)CSc2cccc[n+]2[O-])c(C)n1-c1ccc(OC(F)F)cc1 | 3.8 | 0.2 | 27.1* | · | -1.9 | · | -1.0
SMILES | Ba/F3 V617F tox | b-catenin transl | IEC-6 tox | APP transl inh | BaF3 tox | MT stabilizer | IEC-6 cytotox cf
Cc1cnc(NC(=O)CCc2ccccc2)s1 | · | · | 31.0* | · | · | · | 12.5
O=C1CN(S(=O)(=O)c2cccc(Cl)c2Cl)c2ccccc2N1 | · | · | 3.4 | · | · | · | ·
COc1ccccc1NS(=O)(=O)c1ccc(-c2cnc(C3CC3)o2)cc1 | · | · | 83.8* | · | · | · | 55.5*
CCC[C@H](CN[C@@H](CNC)[C@H](C)CC)NCCc1cc(C(F)(F)F)cc(C(F)(F)F)c1 | · | · | 35.6* | · | · | · | 57.3*
O=C(N1CCOCC1)N1CCc2ccccc21 | · | · | 4.4 | · | · | · | ·
CCOc1ccc(N(C)S(=O)(=O)c2cc(-c3cc(C)no3)ccc2CC)cc1 | · | · | -1.0 | · | · | · | ·
CS(=O)(=O)Nc1cccc(S(=O)(=O)N2CCN(C(=O)c3ccccc3)CC2)c1 | 4.4 | 0.8 | 7.9 | · | -4.6 | · | ·
COc1ccc(C(=O)n2c(-c3ccco3)nc3ccccc32)cc1 | 10.3 | 74.6* | 47.6* | 50.1* | 8.2 | 23.5* | 35.8*
CC(C)c1ccc2c(c1)[C@H]1OCC[C@H]1[C@@H](c1cccs1)N2 | 41.3* | 36.3 | 26.1* | 85.8* | 54.5* | 19.7* | 65.8*
COc1cc(C(=O)N/N=C/c2coc3ccccc3c2=O)cc(OC)c1OC | · | · | 70.1* | · | · | · | 2.2
O=C(OCc1ccccc1Cl)c1ccc(-n2cnnc2)cc1 | 1.1 | -2.2 | -0.5 | -11.4 | 1.3 | 2.1 | ·
Cc1ccc(Cl)cc1N1CCN(C(CC(C)C)c2nnnn2CC2CCCO2)CC1 (stereo not given) | -1.6 | 0.4 | -3.8 | 5.7 | 2.6 | 3.8 | ·
Cc1ccccc1OCC(=O)NNC(=O)Nc1ccc(Cl)cc1 | 1.4 | 75.7* | 67.1* | 9.5 | 7.2 | 2.8 | 29.3*
CCCCC(=O)NC(c1ccccc1Cl)c1ccc2cccnc2c1O (stereo not given) | · | · | 19.4 | · | · | · | ·
O=C(NC(=S)Nc1ccccc1N1CCCCC1)c1ccco1 | -2.7 | -1.2 | 6.3 | -26.6 | 3.5 | 2.8 | ·
Nc1nc(-c2cccnc2)nn1C(=O)c1ccccc1Cl | -4.1 | -2.9 | 36.1* | -7.8 | -0.6 | 1.6 | 3.7
Cc1cc(-n2c(C)cc(C(=O)CSc3nnc4sc5ccccc5n34)c2C)no1 | -1.8 | -3.9 | -3.2 | -7.2 | 1.4 | 1.9 | ·
CC(=O)NC(c1cccc([N+](=O)[O-])c1)c1ccc2cccnc2c1O (stereo not given) | · | · | 93.9* | · | · | · | 76.7*
CCCc1cc(=O)n2[nH]cc(-c3ccc(Cl)cc3)c2n1 | · | · | 22.9* | · | · | · | 5.5
COc1ccc(-c2ccc(CCC(=O)O)n2-c2ccccc2OC)cc1 | · | · | 40.7* | · | · | · | -2.7
CCCNS(=O)(=O)c1ccc(CCC(=O)Nc2ccc3c(c2)OCCO3)cc1 | -3.2 | -2.0 | -2.3 | 6.4 | 3.5 | 4.0 | ·
COc1ccccc1CNS(=O)(=O)c1ccc(S(=O)(=O)NC2CC2)cc1 | · | · | 8.6 | · | · | · | ·
COc1cc(CNCCCN2CCOCC2)cc(Br)c1OCc1ccc(Cl)cc1 | 30.5* | 21.8 | 53.1* | 9.6 | 72.7* | 3.8 | 45.6*
O=C(NNc1c2ccccc2nc2ccccc12)c1ccccc1O | -0.4 | -1.5 | 7.0 | 1.4 | 3.2 | 3.9 | ·
N=c1c(C(=O)NC2CCCCC2)cc2c(=O)n3ccccc3nc2n1Cc1ccco1 | · | · | 41.8* | · | · | · | 10.2
SMILES | Ba/F3 V617F tox | b-catenin transl | IEC-6 tox | APP transl inh | BaF3 tox | MT stabilizer | IEC-6 cytotox cf
COc1ccc(C2=Nn3c(nnc3-c3ccccn3)SC2)cc1OC | 5.4 | 1.0 | 1.4 | -8.1 | 9.5 | 4.8 | ·
COc1cc(-c2noc(C)c2/C=C/c2cccc([N+](=O)[O-])c2)cc(OC)c1OC | · | · | 79.4* | · | · | · | 53.7*
CSCCC(=O)NC1CCCN(CCc2ccccc2)C1 (stereo not given) | · | · | 7.0 | · | · | · | ·
Cc1cc(C(=O)CSc2ccccc2)cc(C)c1O | · | · | -1.7 | · | · | · | ·
Cn1c2ccccc2c2cc([N+](=O)[O-])ccc21 | -4.7 | -0.1 | -0.8 | · | 1.7 | · | ·
CNC[C@@H](Cc1ccccc1)NC[C@@H](CC1CCCCC1)NCCCc1ccccc1 | · | · | 101.5* | · | · | · | 71.2*
Cc1ccc2cc(CN(Cc3ccco3)C(=S)NCC3CCCO3)c(=O)[nH]c2c1 (stereo not given) | 4.3 | -1.8 | 10.7 | -16.7 | 3.2 | 0.9 | ·
